Reference: ChEMBL document CHEMBL1145810, “Synthesis and complement inhibitory activity of B/C/D-ring analogues of the fungal metabolite 6,7-diformyl-3',4',4a',5',6',7',8',8a'-octahydro-4,6',7'-trihydroxy- 2',5',5',8a'-tetramethylspiro[1'(2'H)-naphthalene-2(3H)-benzofuran]” (J Med Chem, 2003)

Assays:
Homo sapiens = species on record: Homo sapiens; test: Ability to inhibit complement-mediated erythrocyte lysis (hemolysis) in human serum; format: functional, organism-based
Summary of the method: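 Antibody-sensitized sheep erythrocytes incubated with compound and diluted human serum, 60 min at 37 °C. Cells pelleted by centrifugation; released hemoglobin read at 410 nm in supernatant. Each sample paired with a serum-free control for complement-independent lysis, which was subtracted. Fractional inhibition taken relative to the no-compound sample.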

Oryctolagus cuniculus = species on record: Oryctolagus cuniculus; test: Ability to inhibit lysis of rabbit erythrocytes by the alternative complement pathway was determined; format: functional, organism-based
Summary of the method: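 Alternative-pathway hemolysis of rabbit erythrocytes. Cells incubated with compound and human serum for 60 min at 37 °C. Supernatant hemoglobin read at 410 nm after centrifugation. Serum-free background was subtracted and inhibition taken relative to the no-compound sample.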

[1] = Inhibitory activity against proteolytic release of C5a in activated human serum was determined; format: functional
Summary of the method: (§1)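 Human serum (73% of final volume) equilibrated with a range of compound concentrations dissolved in 0.10 M HEPES, 0.15 M NaCl, pH 7.4. Serum then activated with heat-aggregated IgG, and C5a[desArg] and C3a[desArg] quantified. Fractional inhibition taken relative to the no-compound sample and to the background level without aggregated IgG. n = 3 (one compound n = 2).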

[2] = Inhibitory activity against proteolytic release of C3a in activated human serum was determined; format: functional; summary of the method: as §1

With `COc1cc(C=O)c(C(=O)O)c2c1CC1(CCCCC1)O2` the IC50 (Homo sapiens) was 1700 µM and the IC50 (Oryctolagus cuniculus) was 1900 µM.

For `COc1cc(C(=O)O)c(C(=O)O)c2c1CC1(CCCCC1)O2`, the IC50 (Homo sapiens) was 800 µM and the IC50 (Oryctolagus cuniculus) was 1200 µM.

In the case of `O=C(O)c1ccc(O)c2c1OC1(CCCCC1)C2`, the IC50 (Homo sapiens) is reported as 3000 µM.

With `COc1cc(C(=O)O)c(C=O)c2c1CC1(CCCCC1)O2` the IC50 [1] was 500 µM, the IC50 (Homo sapiens) was 160 µM and the IC50 (Oryctolagus cuniculus) was 730 µM.

`COc1ccc(C=O)c2c1CC1(CCCCC1)O2` gave an IC50 [1] of 8000 µM and an IC50 [2] of 13000 µM.

Compound `COc1cc(C(=O)O)cc2c1CC1(CCCCC1)O2` has an IC50 (Homo sapiens) of 530 µM and an IC50 (Oryctolagus cuniculus) of 2200 µM.

In the case of `COc1cc2c(c3c1CC1(CCCCC1)O3)C(=O)OC2`, the IC50 [1] is reported as 1300 µM and the IC50 [2] is reported as 700 µM.

For `COc1cc(C(=O)O)cc(O)c1CC1=CCCCC1`, the IC50 (Homo sapiens) was 820 µM and the IC50 (Oryctolagus cuniculus) was 3500 µM.

`COc1ccc(C(=O)O)c(O)c1CC1=CCCCC1` gave an IC50 (Homo sapiens) of 2100 µM.

For `O=C(O)c1cc(O)c2c(c1)OC1(CCCCC1)C2`, the IC50 (Homo sapiens) was 1500 µM and the IC50 (Oryctolagus cuniculus) was 3800 µM.

Compound `C[C@@H]1CCC2C(C)(C)[C@H](O)[C@H](O)C[C@]2(C)C12Cc1c(O)cc(C(=O)O)c(C=O)c1O2` (stereo partly drawn) has an IC50 [1] of 3000 µM, an IC50 (Homo sapiens) of 570 µM and an IC50 (Oryctolagus cuniculus) of 330 µM.

`COc1ccc(C(=O)O)c2c1CC1(CCCCC1)O2` gave an IC50 [1] of 5000 µM, an IC50 [2] of 22000 µM and an IC50 (Homo sapiens) of 1300 µM. For the same compound, the IC50 (Oryctolagus cuniculus) was 2200 µM.

`O=C(O)c1ccc(O)cc1O` [2,4-DIHYDROXYBENZOIC ACID] gave an IC50 [1] of 22000 µM.

`O=C(O)c1ccccc1O` [SALICYLIC ACID] gave an IC50 [1] of 21000 µM.
